Data: ChEMBL document CHEMBL1153852, “Steroidal lactones as inhibitors of 17beta-hydroxysteroid dehydrogenase type 5: chemical synthesis, enzyme inhibitory activity, and assessment of estrogenic and androgenic activities” (Eur J Med Chem, 2009)
Active and inactive are the calls of the source. The rule behind the calls is not given here.

What was measured:
Mus musculus [1] = species: Mus musculus; assay: Androgenic activity in mouse SC115 cells expressing androgen receptor assessed as DHT-induced cell proliferation at 1 uM after 10 days relative to DHT; assay type: functional, cell-based
Summary of the method: (§1)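 SC115 Shionogi clone selected for DHT sensitivity, in MEM with 2% dextran-charcoal-treated FCS, seeded at 20,000 cells/well. After 24 h the medium is renewed and lactones added at 0.1 and 1, without DHT. Final ethanol is 0.01%. Cells are grown 10 days at 37 °C in 5% CO2, with medium changed every 3–4 days. DNA is measured by DABA fluorescence; DHT-stimulated growth is set to 100%.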

Mus musculus [2] = species: Mus musculus; assay: Androgenic activity in mouse SC115 cells expressing androgen receptor assessed as DHT-induced cell proliferation at 0.1 uM after 10 days relative to DHT; assay type: functional, cell-based; summary of the method: as §1
[3] = Antiandrogenic activity in mouse SC115 cells expressing androgen receptor assessed as inhibition of DHT-induced cell proliferation at 1 uM after 10 days relative to DHT; assay type: functional; conditions: 240 h
Summary of the method: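 SC115 Shionogi clone chosen for high DHT sensitivity; plated at 20,000 cells/well in MEM with 2% dextran-coated charcoal-treated FCS. After 24 h, medium changed and compound (0.1 or 1 μM) added with 0.3 nM DHT; ethanol 0.01% final. 10 days at 37 °C, medium changed every 3–4 days. Growth read as DNA content (DABA fluorescence); DHT-stimulated growth set to 100%; triplicates, mean ± SEM.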

[4] = target: T1, 17-beta-hydroxysteroid dehydrogenase type 1 (Homo sapiens) (UniProt P14061); assay: Inhibition of human 17beta-HSD1 expressed in HEK293 cells assessed as enzyme-mediated transformation of [14C]-E1 in to [14C]-E2 at 0.1 uM; assay type: cell-based
T1 sequence (whole entry): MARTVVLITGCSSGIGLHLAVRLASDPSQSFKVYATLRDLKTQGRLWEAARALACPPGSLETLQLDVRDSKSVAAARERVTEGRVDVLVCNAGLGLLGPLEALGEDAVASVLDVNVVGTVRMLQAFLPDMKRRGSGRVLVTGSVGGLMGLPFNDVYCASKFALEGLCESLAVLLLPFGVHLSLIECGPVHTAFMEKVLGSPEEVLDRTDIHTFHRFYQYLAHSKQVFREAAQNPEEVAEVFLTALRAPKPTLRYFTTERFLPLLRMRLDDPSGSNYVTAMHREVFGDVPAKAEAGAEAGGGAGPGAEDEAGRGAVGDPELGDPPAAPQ

[5] = target: T1, 17-beta-hydroxysteroid dehydrogenase type 1 (Homo sapiens); assay: Inhibition of human 17beta-HSD1 expressed in HEK293 cells assessed as enzyme-mediated transformation of [14C]-E1 in to [14C]-E2 at 1 uM; assay type: cell-based
[6] = target: T2, Aldo-keto reductase family 1 member C3 (Homo sapiens) (UniProt P42330); assay: Inhibition of human 17beta-HSD5 expressed in HEK293 cells assessed as enzyme-mediated transformation of [14C]-4-androstene-3,17-dione in to [14C]-testosterone at 3 uM after 18 hrs; assay type: cell-based
T2 sequence (whole entry): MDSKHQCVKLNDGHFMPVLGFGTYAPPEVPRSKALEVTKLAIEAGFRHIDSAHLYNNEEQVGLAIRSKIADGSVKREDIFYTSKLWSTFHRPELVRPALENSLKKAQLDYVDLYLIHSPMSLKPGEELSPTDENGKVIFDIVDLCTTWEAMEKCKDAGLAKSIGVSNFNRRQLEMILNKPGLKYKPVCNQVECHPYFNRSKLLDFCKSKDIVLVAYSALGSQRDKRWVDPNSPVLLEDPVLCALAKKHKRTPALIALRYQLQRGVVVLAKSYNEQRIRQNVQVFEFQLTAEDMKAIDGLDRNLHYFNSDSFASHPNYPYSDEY
Summary of the method: (§2)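 Intact HEK-293 cells stably over-expressing human 17β-HSD5, in freshly changed culture medium. [14C]-4-androstene-3,17-dione is added at 100 nM with inhibitor from an ethanolic solution; controls get ethanol only. After 18 h the conversion to [14C]-T is measured.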

[7] = target: T2, Aldo-keto reductase family 1 member C3 (Homo sapiens); assay: Inhibition of human 17beta-HSD5 expressed in HEK293 cells assessed as enzyme-mediated transformation of [14C]-4-androstene-3,17-dione in to [14C]-testosterone at 0.3 uM after 18 hrs; assay type: cell-based; summary of the method: as §2
[8] = target: T3, 17-beta-hydroxysteroid dehydrogenase type 3 (Homo sapiens) (UniProt P37058); assay: Inhibition of human 17beta-HSD3 expressed in HEK293 cells assessed as enzyme-mediated transformation of [14C]-4-androstene-3,17-dione in to [14C]-testosterone at 0.1 uM; assay type: cell-based
T3 sequence (whole entry): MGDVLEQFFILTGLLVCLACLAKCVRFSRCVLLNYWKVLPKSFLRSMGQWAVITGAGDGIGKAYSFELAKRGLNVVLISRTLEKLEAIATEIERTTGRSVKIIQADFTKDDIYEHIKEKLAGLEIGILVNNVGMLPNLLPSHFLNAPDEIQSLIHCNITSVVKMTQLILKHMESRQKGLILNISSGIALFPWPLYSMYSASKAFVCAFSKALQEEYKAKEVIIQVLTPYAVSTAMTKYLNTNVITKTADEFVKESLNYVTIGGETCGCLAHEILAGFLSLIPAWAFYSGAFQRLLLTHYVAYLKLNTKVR

[9] = target: T4, Aldo-keto reductase family 1 member C3 (Homo sapiens, UniProt P42330); assay: Inhibition of human 17beta-HSD5 expressed in HEK293 cells assessed as enzyme-mediated transformation of [14C]-4-androstene-3,17-dione in to [14C]-testosterone after 18 hrs; assay type: cell-based
T4 sequence (P42330 whole entry): T2 sequence (whole entry)
Summary of the method: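 Intact HEK-293 cells stably over-expressing human 17β-HSD5, in fresh culture medium. [14C]-4-androstene-3,17-dione 0.1 μM with inhibitor added in ethanol (ethanol alone as control), 18 h.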

[10] = target: T3, 17-beta-hydroxysteroid dehydrogenase type 3 (Homo sapiens); assay: Inhibition of human 17beta-HSD3 expressed in HEK293 cells assessed as enzyme-mediated transformation of [14C]-4-androstene-3,17-dione in to [14C]-testosterone at 1 uM; assay type: cell-based
ZR-75-1 [11] = assay: Antiestrogenic activity in human ZR-75-1 cells expressing estrogen receptor assessed as inhibition of estrogen-induced cell proliferation at 0.1 nM after 9 days relative to estrogen; assay type: functional, cell-based
ZR-75-1 [12] = assay: Estrogenic activity in human ZR-75-1 cells expressing estrogen receptor assessed as estrogen-induced cell proliferation at 0.03 uM after 9 days relative to estrogen; assay type: functional, cell-based
Summary of the method: (§3)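 ZR-75-1 cells are resuspended in phenol red-free RPMI 1640 with 5% dextran-charcoal-treated FBS and seeded at 10,000 cells/well. After 3 days of adhesion, lactones from ethanol stocks are added alone or with E2 (0.1 nM). Cells grow 9 days at 37 °C in 5% CO2, with medium changed every 2–3 days. DNA is measured by DABA fluorescence; E2-induced growth is set to 100%.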

ZR-75-1 [13] = assay: Estrogenic activity in human ZR-75-1 cells expressing estrogen receptor assessed as estrogen-induced cell proliferation at 1 uM after 9 days relative to estrogen; assay type: functional; summary of the method: as §3

Structure (SMILES): CC(C)(O)C(=O)Nc1ccc([N+](=O)[O-])c(C(F)(F)F)c1 [HYDROXYFLUTAMIDE]
- Activity (Mus musculus [1]): inactive
- Activity (Mus musculus [2]): inactive
- inhibition at 1 µM [3]: 94%

Structure (SMILES): CC1CC[C@@]2(CC[C@H]3[C@@H]4CCc5ccccc5[C@H]4CC[C@@]32C)OC1=O (stereo partly drawn)
- inhibition [4]: 21%
- inhibition [5]: 21%
- inhibition [6]: 94%
- inhibition [7]: 91%
- inhibition [8]: 25%
- IC50 [9]: 6.1 nM
- inhibition [10]: 64%

Structure (SMILES): CCCCN(C)C(=O)CCCCCCCCCC[C@@H]1Cc2cc(O)ccc2[C@H]2CC[C@]3(C)[C@@H](O)[C@H](Cl)C[C@H]3[C@H]12
- Activity (ZR-75-1 [11]): Active
- Activity (ZR-75-1 [12]): inactive
- Activity (ZR-75-1 [13]): inactive
